Experimental data published in ChEMBL document CHEMBL2424521, “Long-lasting inhibition of EGFR autophosphorylation in A549 tumor cells by intracellular accumulation of non-covalent inhibitors” (Bioorg Med Chem Lett, 2013).
The source made the active and inactive calls. The rule behind the calls is not given here.

How the values were obtained:
[1] = Stability of the compound in human A549 cell lysates up to 24 hrs in presence of cysteine; format: physicochemical; details: a549, 24 h
Method in brief: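 Compound incubated with A549 cell lysate plus molar excess of cysteine as trapping reagent; cysteine conjugate formation monitored by HPLC–MS for up to 24 h.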

[2] = tested on: A549; assay: Cellular uptake in human A549 cells incubated for 1 hr followed by compound washout measured at 1 hr by HPLC-MS/MS analysis; format: ADME, cell-based; details: a549, 1 h
Method in brief: (§1)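 A549 cells (wild-type EGFR) exposed to 1 µM extracellular compound for 1 h; intracellular content quantified by HPLC-ESI-MS/MS immediately after or 8 h after removal of compound (drug-free incubation) as pmol/mg protein; converted to µM using average cell volume per mg protein estimated from equilibrium distribution of 3-O-methyl-D-[1-³H]glucose in A549 cells.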

[3] = target: T1, Epidermal growth factor receptor (Homo sapiens, UniProt P00533); details: at 1 µM
[4] = target: T1, Epidermal growth factor receptor; assay: Inhibition of wild type EGFR autophosphorylation in human A549 cells incubated for 1 hr followed by compound washout measured at 1 hr by Western blot analysis; format: cell-based
[5] = target: T1, Epidermal growth factor receptor; assay: Inhibition of wild type EGFR autophosphorylation in human A549 cells at 1 uM incubated for 1 hr followed by compound washout measured after 8 hrs by Western blot analysis; format: cell-based
Method in brief: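 A549 cells expressing wild-type EGFR treated 1 h with inhibitor at 1 µM, then washed with drug-free medium; EGFR autophosphorylation in intact cells read by Western blot 8 h after compound removal; percent inhibition as mean of at least two independent experiments ± SEM.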

[6] = tested on: A549; assay: Cellular uptake in human A549 cells incubated for 1 hr followed by compound washout measured after 8 hrs by HPLC-MS/MS analysis; format: ADME, cell-based; details: a549, 1 h; method in brief: as §1
[7] = target: T1, Epidermal growth factor receptor
[8] = target: T1, Epidermal growth factor receptor; assay: Inhibition of wild type EGFR autophosphorylation in human A549 cells incubated for 1 hr followed by compound washout measured after 8 hrs by Western blot analysis; format: cell-based
[9] = target: T1, Epidermal growth factor receptor; details: A549, at 1 µM
[10] = Percentage unbound in human A549 cells at 1 uM after 4 hrs by equilibrium dialysis method; format: ADME, cell-based

T1 sequence (P00533 whole entry): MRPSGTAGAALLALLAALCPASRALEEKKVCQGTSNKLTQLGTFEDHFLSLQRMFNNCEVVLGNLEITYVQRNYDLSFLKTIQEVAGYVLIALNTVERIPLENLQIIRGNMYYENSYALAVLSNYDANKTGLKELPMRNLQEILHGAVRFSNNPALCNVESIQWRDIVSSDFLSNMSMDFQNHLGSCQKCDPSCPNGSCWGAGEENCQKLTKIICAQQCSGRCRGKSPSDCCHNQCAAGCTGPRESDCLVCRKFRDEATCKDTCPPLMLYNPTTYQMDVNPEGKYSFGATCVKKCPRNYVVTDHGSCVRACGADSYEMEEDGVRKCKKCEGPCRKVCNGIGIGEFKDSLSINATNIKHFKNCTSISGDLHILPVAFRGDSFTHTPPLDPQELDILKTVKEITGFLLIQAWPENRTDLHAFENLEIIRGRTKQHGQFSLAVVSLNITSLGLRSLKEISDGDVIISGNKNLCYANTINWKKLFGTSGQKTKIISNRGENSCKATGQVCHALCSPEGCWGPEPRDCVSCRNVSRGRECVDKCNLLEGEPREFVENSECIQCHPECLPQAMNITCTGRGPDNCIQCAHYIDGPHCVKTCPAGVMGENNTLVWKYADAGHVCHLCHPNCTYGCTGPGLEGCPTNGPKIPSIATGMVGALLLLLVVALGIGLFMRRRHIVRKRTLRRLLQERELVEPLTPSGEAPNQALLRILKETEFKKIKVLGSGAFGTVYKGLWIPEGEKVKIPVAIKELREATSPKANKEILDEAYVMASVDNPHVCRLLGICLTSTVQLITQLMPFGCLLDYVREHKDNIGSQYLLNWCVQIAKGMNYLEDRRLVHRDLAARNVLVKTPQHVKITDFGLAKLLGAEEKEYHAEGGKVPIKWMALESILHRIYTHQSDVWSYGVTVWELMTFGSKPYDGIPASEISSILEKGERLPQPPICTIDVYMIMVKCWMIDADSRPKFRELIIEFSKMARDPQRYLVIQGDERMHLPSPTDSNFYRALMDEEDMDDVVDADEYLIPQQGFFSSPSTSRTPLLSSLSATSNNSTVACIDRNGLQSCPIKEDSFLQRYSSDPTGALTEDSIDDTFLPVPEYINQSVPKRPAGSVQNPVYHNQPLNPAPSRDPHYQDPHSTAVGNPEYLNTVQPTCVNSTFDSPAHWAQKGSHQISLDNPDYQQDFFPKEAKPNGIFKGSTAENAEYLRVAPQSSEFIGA

For `O=C(CCCN1CCCCC1)Nc1ccc2ncnc(Nc3cccc(Br)c3)c2c1`, the Stability [1] was “Stable”, the Drug uptake [2] was 147 µM and the inhibition [3] was “inactive”. For the same compound, the IC50 [4] was 5.7 nM, the inhibition [5] was 96% and the Drug uptake [6] was 7.2 µM. For the same compound, the IC50 [7] was 0.63 nM, the IC50 [8] was 13.5 nM and the inhibition [9] was 98%. It also gave a fraction unbound at 4 h, 1 µM [10] of 0.157.

With `O=C(CCOc1ccccc1)Nc1ccc2ncnc(Nc3cccc(Br)c3)c2c1` the Stability [1] was “Stable”, the Drug uptake [2] was 72 µM and the Drug uptake [6] was 0.7 µM.

In the case of `O=C(COc1c(F)c(F)c(F)c(F)c1F)Nc1ccc2ncnc(Nc3cccc(Br)c3)c2c1`, the Stability [1] is reported as “Stable”, the Drug uptake [2] is reported as 240 µM and the Drug uptake [6] is reported as 3.6 µM.

Work on `Nc1ccc2ncnc(Nc3cccc(Br)c3)c2c1` yielded a Drug uptake [2] of 13 µM and a Drug uptake [6] of less than 0.05 µM.

`C=CC(=O)Nc1ccc2ncnc(Nc3cccc(Br)c3)c2c1` gave a Drug uptake [2] of less than 0.05 µM and a Drug uptake [6] of less than 0.05 µM.

For `COc1cc2ncnc(Nc3ccc(F)c(Cl)c3)c2cc1OCCCN1CCOCC1` [GEFITINIB], the Drug uptake [2] was 271 µM, the Drug uptake [6] was 2.3 µM and the fraction unbound at 4 h, 1 µM [10] was 0.322.

Compound `Brc1cccc(Nc2ncnc3ccc(NCCCN4CCCCC4)cc23)c1` has a Drug uptake [2] of 324 µM, an IC50 [4] of 1.7 nM and an inhibition [5] of 90%. For the same compound, the Drug uptake [6] was 105 µM, the IC50 [7] was 0.41 nM and the IC50 [8] was 14.1 nM. It also gave an inhibition [9] of 95% and a fraction unbound at 4 h, 1 µM [10] of 0.077.

`CN(C)CCC(=O)Nc1ccc2ncnc(Nc3cccc(Br)c3)c2c1` showed a Drug uptake [2] of 26 µM and a Drug uptake [6] of less than 0.05 µM.
